Here are results for 2 compounds from ChEMBL document CHEMBL1828510, “Synthesis of 3-heteroarylthioquinoline derivatives and their in vitro antituberculosis and cytotoxicity studies” (Eur J Med Chem, 2011).

The subject of this assay is NIH3T3. In words: Cytotoxicity against mouse NIH/3T3 cells after 48 hrs by MTT assay. To be noted: NIH3T3, 48 h. In kind it is cell-based. In a few lines:
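NIH 3T3 mouse embryonic fibroblasts kept in DMEM + 10% FBS at 37 °C, 5% CO2. Seeded at 10,000 cells/well in medium with 5% FBS and left 24 h to attach. Compounds dissolved in DMSO, diluted in serum-free medium, serial concentrations, 48 h exposure, triplicates. MTT (5 mg/mL stock) added for 4 h, formazan taken up in DMSO, A570 read. Viability calculated as % of untreated control; IC50 taken from the dose curve.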
Background: Formazan colour is commonly taken as a measure of viable cells.

Take `Cc1nnc(Sc2c(-c3ccc(Cl)cc3)nc3ccccc3c2-c2ccccc2)s1`: the IC50 (usually the concentration needed to halve the response being measured) was found to be 1260 µM.

The compound `Cc1nnc(Sc2c(-c3ccc(Br)cc3)nc3ccccc3c2-c2ccccc2)s1` displayed an IC50 of 2050 µM.
